# Measurements as given in publication PMC3755880 (The Biochemical journal, 2009).
# No end group written: not given here.
# Tests used:
# [1] = test system: cellular membranes; conditions: ref [28]; cited from earlier work
# [2] = target: T1, human PKN1 (Homo sapiens, UniProt Q16512); test: Phosphorylation of GST-tagged oligopeptides by PKN1; format: biochemical; conditions: GST-fused peptide substrate; 30 °C, 5 min
# [3] = test system: rat PKCδ; test: Phosphorylation of GST-tagged oligopeptides by PKCδ; format: biochemical; conditions: GST-fused peptide substrate; 30 °C, 5 min
# [4] = target: T1, human PKN1; test: In vitro kinase assay, δpeptide substrate, PKN1 catalytic domain; format: biochemical; conditions: for inhibition of peptide kinase activity of PKN1: δpeptide substrate, various peptide concentrations, up to 50 μM, 30 °C, 5 min, pH 7.5, 40 μM ATP, representative of three independent experiments
# [5] = test system: androgen receptor-induced tumour cell proliferation; conditions: by inhibition of PKN1; ref [7]; cited from earlier work
# [6] = target: T2, PKN (Homo sapiens, UniProt Q16512); conditions: cited from earlier work; for inhibition of kinase activity of PKN: ref [20]
# [7] = test system: rat PKCα; test: Phosphorylation of GST-tagged oligopeptides by PKCα; format: biochemical; conditions: GST-fused peptide substrate; 30 °C, 5 min
# How it was run: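 GST-fused rat PKCα catalytic domain (332–end) was Sf9/baculovirus-expressed and purified. Reactions were stopped in boiled Laemmli buffer, run on 15% SDS/PAGE, and phosphorylation was read by radioactivity imaging.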
# [8] = test system: PKCδ; conditions: ref [24]; cited from earlier work
# [9] = test system: catalytic domain of all isoforms of PKNs; conditions: ref [24], cited from earlier work
# [10] = test system: PKA; conditions: ref [24]; cited from earlier work
# [11] = target: T2, PKN; test: In vitro kinase assay, PKN; format: biochemical; conditions: Supplementary Figure S4
# How it was run: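 Catalytic domains of human PKN1 (543–end) and PKC isoforms were GST-fused, baculovirus/Sf9-expressed and affinity-purified. 10 ng kinase was incubated 5 min at 30 °C in 20 mM Tris/HCl pH 7.5, 4 mM MgCl2, 40 μM ATP, [γ-32P]ATP, 100 μM δpeptide (PKCδ 137–153, A147S) and BSA or GST, ± peptides. Reactions were read on P81 paper by Cherenkov counting; no-peptide activity = 100%.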
# [12] = test system: interaction between Iα and the catalytic domain of PKN1; conditions: ref [24]; cited from earlier work
# T1 sequence (Q16512 543-942 limits assumed): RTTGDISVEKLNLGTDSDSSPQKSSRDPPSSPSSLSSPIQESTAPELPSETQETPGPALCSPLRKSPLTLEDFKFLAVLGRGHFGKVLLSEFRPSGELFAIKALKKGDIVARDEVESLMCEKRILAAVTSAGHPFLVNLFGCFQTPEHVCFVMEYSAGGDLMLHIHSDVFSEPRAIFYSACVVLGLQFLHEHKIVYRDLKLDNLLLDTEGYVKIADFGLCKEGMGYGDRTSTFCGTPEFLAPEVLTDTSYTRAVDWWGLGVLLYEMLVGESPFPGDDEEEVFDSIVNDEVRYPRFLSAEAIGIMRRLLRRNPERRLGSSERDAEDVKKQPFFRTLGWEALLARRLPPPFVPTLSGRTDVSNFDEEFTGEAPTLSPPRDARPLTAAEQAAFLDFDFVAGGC
# T2 sequence (Q16512 543-942 limits assumed): as above
compound,measurement,setting,value
"O=C(O)CCCc1ccc2ccc3cccc4ccc1c2c34 [Pyrenebutyrate, pyrenebutyrate]",ability of CPP-fused peptides to translocate across cellular membranes,[1],improve the ability of CPP-fused peptides to translocate across cellular membranes
LSKVTSKCGS [tau320],phosphorylation by PKN1,[2],efficiently phosphorylated
same,phosphorylation by PKCδ,[3],efficiently phosphorylated
PVIERIPRLRRQKKI,inhibition of peptide kinase activity of PKN1,[4],partially inhibited
Cn1cc(C2=C(c3cn(CCCSC(=N)N)c4ccccc34)C(=O)NC2=O)c2ccccc21 [Ro318220],effect on androgen receptor-induced tumour cell proliferation,[5],blocks proliferation
CC1CNCCN1S(=O)(=O)c1cccc2cnccc12 (stereo not shown) [H-7],inhibition of kinase activity of PKN,[6],potently inhibit
PRLRRQKKIFSKQQG [PRL],Ki,[4],700 nM
same,effect on apparent Km for δpeptide,"[4]; Michaelis–Menten fit, increasing PRL concentrations",increased the apparent Km
KRRKPSFRNP [NS1],phosphorylation by PKCα,[7],efficiently phosphorylated
same,phosphorylation by PKCδ,[3],efficiently phosphorylated
His6-tagged Iα: His-tagged region comprising amino acid residues 455–511 of PKN1,effect on PKCδ,[8],no inhibitory effect
same,inhibition of PKN kinase activity by His-tagged Iα,[9]; direct effects on the catalytic region,potently inhibited
same,inhibition of catalytic domain of all PKN isoforms,[9],inhibited
same,effect on PKA,[10],no inhibitory effect
PRLRRQKKIFSKQQG-NH-CH2CH2-SH [PRL-SH],selectivity for PKN over PKC in vitro,[11],selective inhibition of PKN
AEVTFRNPVIERIPRLRR,inhibition of peptide kinase activity of PKN1,[4],partially inhibited
CN(C)CCCn1cc(C2=C(c3c[nH]c4ccccc34)C(=O)NC2=O)c2ccccc21 [bisindolylmaleimide I],inhibition of kinase activity of PKN,[6],potently inhibit
QKKIFSKQQGKAFQAARQMN,inhibition of peptide kinase activity of PKN1,[4],partially inhibited
"CCCCC/C=C\C/C=C\C/C=C\C/C=C\CCCC(=O)O [Arachidonic acid, arachidonic acid]",effect on interaction between Iα and catalytic domain of PKN1,[12],directly interfere with the interaction
same,relief of autoinhibition of wild-type PKN1 by Iα,[12],relieve the catalytic activity of wild-type PKN1 from autoinhibition by Iα
same,activation of PKN in vitro,[6]; ref [1],activated
NERHEVQLDMEPQGCLV,inhibition of peptide kinase activity of PKN1,[4],did not inhibit
